The values that follow come from ChEMBL document CHEMBL1148012, “Synthesis, inhibition and binding of simple non-nitrogen inhibitors of monoamine transporters” (Bioorg Med Chem, 2007).

In general, pKi refers to the negative decadic logarithm of the Ki, by convention in mol/L. A low value points to a high Ki.

Structures are written as SMILES. pKi: −log10 of the molar value.

In test [1] the target is T1, Sodium-dependent serotonin transporter (Homo sapiens, UniProt P31645). Nature of the test: Displacement of [125I]RTI55 from human SERT expressed in COS1 cell membrane. Format: cell membranes, COS-1. An outline of the steps: (§1)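 Membranes from COS-1 cells stably transfected with hDAT or hSERT (pIRES, blasticidin selection), homogenised and washed, resuspended in PBSCM. Filtration onto PEI-soaked GF/B filters, scintillation counting.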
T1 sequence (P31645 whole entry): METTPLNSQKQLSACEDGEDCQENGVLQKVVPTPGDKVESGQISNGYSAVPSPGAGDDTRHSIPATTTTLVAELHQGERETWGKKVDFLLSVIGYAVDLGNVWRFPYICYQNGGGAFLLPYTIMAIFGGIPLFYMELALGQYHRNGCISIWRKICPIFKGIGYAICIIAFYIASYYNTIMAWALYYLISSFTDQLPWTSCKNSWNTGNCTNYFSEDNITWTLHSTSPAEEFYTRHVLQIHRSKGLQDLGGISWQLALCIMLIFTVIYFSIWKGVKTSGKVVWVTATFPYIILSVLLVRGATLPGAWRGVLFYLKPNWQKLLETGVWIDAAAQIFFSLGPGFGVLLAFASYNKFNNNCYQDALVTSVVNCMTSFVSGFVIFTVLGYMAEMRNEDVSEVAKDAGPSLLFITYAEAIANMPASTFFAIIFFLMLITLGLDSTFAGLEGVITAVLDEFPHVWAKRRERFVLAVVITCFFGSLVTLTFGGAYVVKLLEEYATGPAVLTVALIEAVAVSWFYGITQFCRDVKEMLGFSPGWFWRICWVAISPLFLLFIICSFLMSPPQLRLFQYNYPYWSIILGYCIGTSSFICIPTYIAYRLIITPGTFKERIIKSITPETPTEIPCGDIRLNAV
On the technique in general: Displacement assays read how much labelled ligand stays bound in the presence of the test substance.

In test [2] the target is T2, Sodium-dependent dopamine transporter (Homo sapiens, UniProt Q01959). Nature of the test: Inhibition of [3H]DA uptake in human DAT expressed in COS1 cell membrane. The format is functional, cell-based, COS-1. A digest of the protocol: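 Intact COS-1 cells stably expressing hDAT, grown two days at 37 °C, washed in PBSCM pH 7.4. Drug dilutions preincubated 30 min, then 30–100 nM [3H]DA added with drug. Uptake 10 min at 20 °C, stopped by aspiration and washing. Accumulated radioactivity counted after solubilising cells in scintillant. IC50 determined.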
T2 sequence (Q01959 whole entry): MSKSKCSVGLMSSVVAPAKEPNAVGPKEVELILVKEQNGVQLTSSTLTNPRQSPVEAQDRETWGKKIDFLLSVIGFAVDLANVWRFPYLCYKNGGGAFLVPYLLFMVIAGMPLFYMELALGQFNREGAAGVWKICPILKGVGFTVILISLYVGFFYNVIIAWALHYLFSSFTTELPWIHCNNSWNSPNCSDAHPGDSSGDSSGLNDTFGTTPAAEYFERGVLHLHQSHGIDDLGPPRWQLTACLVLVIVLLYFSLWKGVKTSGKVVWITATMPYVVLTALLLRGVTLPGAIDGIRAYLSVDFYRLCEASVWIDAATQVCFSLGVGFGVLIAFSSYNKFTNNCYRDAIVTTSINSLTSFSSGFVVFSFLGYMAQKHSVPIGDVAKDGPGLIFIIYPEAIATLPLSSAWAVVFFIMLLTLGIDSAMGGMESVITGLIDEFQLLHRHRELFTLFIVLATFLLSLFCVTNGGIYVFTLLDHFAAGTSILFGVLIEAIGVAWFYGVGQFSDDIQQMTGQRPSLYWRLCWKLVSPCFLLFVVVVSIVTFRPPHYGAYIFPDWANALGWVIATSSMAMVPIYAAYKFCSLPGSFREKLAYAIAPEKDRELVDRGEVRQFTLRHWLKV

For test [3], the target named is T1, Sodium-dependent serotonin transporter. Nature of the test: Inhibition of [3H]SER uptake in human SERT expressed in COS1 cell membrane. Format: functional, cell-based, COS-1. An outline of the steps: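 Intact COS-1 cells stably expressing hSERT, grown two days at 37 °C, washed in PBSCM pH 7.4. Drug dilutions preincubated 30 min, then 30–100 nM [3H]5-HT added with drug. Uptake 10 min at 20 °C, stopped by aspiration and washing. Accumulated radioactivity counted after solubilising cells in scintillant. IC50 determined.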

Test [4] concerns the target T2, Sodium-dependent dopamine transporter. Nature of the test: Displacement of [125I]RTI55 from human DAT expressed in COS1 cell membrane. Format: cell membranes, COS-1. A digest of the protocol:
as §1

The target of test [5] is T3, Sodium-dependent noradrenaline transporter (Homo sapiens, UniProt P23975). Nature of the test: Inhibition of [3H]DA uptake in human NET expressed in COS1 cell membrane. Format: functional, cell-based, COS-1.
T3 sequence (P23975 whole entry): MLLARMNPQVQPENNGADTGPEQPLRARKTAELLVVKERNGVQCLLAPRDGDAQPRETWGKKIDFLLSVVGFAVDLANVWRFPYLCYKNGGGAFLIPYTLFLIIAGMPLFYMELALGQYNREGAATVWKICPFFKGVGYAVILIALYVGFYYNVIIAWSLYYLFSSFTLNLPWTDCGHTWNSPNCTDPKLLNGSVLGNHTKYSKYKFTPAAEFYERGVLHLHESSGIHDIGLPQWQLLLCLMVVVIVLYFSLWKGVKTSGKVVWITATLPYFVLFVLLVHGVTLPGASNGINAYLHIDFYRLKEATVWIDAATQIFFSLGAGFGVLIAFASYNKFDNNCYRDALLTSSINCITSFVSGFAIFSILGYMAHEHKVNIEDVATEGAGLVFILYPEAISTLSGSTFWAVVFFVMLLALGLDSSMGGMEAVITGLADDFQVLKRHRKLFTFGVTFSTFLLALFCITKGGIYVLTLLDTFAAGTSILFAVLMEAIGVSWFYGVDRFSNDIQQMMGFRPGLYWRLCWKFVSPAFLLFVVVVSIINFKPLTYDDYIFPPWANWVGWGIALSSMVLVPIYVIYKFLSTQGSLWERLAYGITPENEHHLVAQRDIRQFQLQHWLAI
The target of test [6] is T3, Sodium-dependent noradrenaline transporter. In words: Displacement of [125I]RTI55 from human NET expressed in COS1 cell membrane. Format: cell membranes, COS-1.

Consider `COC(=O)C1=C(c2ccc(C(C)=O)cc2)CCC1`, for which the negative-log Ki (pKi) in test [1] was 3.53; in test [2], 4.31; in test [3], 2.94; in test [4], 3.47; in test [5], 3.19; in test [6], 3.62.
For the compound `COC(=O)C1=C(c2ccc(Cl)cc2)CCC1`, the pKi is 2.55 in test [1]; 5.68 in test [2]; 4.74 in test [4]; 3.75 in test [5]; 3.38 in test [6].
In the case of `COC(=O)C1=C(c2cccc(Cl)c2)CCC1`, the pKi is 2.65 in test [1]; 5.48 in test [2]; 4.47 in test [4]; 3.55 in test [5]; 3.33 in test [6].
The like results for `COC(=O)C1=C(c2ccc(Cl)c(Cl)c2)CCCCC1` were, in that order, 3.83, 6.29, 5.87, 5.33 and 4.82.
On to `COC(=O)C1=C(c2ccc(OC)cc2)CCC1`, for which the negative logarithm of the Ki (pKi) in test [1] was 2.57; in test [2], 5.20; in test [4], 3.85; in test [5], 2.86; in test [6], 3.26.
Consider `COC(=O)C1=C(c2ccc(Cl)c(Cl)c2)CCCC1`, for which the pKi in test [1] is 3.64; in test [2], 6.20; in test [4] it was 5.68; in test [5], 5.31; in test [6] it was 4.85.
In the case of `COC(=O)C1=C(c2ccc3ccccc3c2)CCC1`, the pKi was 3.38 in test [1]; 5.15 in test [2]; 5.39 in test [4]; 4.59 in test [5]; 4.41 in test [6].
Take `COC(=O)C1=C(c2ccc(Cl)cc2)CCCCC1`: the negative-log Ki (pKi) in test [1] was 3.15; in test [2] it was 5.66; in test [4], 4.82; in test [5] it was 4.70; in test [6] it was 4.08.
Consider `COC(=O)C1=C(c2cccc(Cl)c2)CCCC1`, for which the pKi was 2.93 in test [1]; 4.59 in test [2]; 4.66 in test [4]; 3.06 in test [5]; 3.47 in test [6].
The like results for `COC(=O)C1=C(c2ccc3ccccc3c2)CCCC1` were, in that order, 3.96, 5.82, 4.92, 5.00 and 4.09.
In the case of `COC(=O)C1=C(c2ccc(O)cc2)CCCC1`, the pKi in test [1] was 3.24; in test [4], 3.64; in test [5] it was 3.30; in test [6], 3.17.
As to `COC(=O)[C@H]1[C@@H](c2ccc(I)cc2)C[C@H]2CC[C@@H]1N2C` [IODINE 2BETA-CARBOMETHOXY-3BETA-(4 IODOPHENYL)-TROPANE], the pKi in test [1] was 8.22; in test [2] it was 8.05; in test [3], 8.40; in test [4], 8.40; in test [5] it was 8.00; in test [6], 7.47.
`COC(=O)C1=C(c2cccc(Cl)c2)CCCCC1`: the pKi was 3.33 in test [1], 5.42 in test [2], 4.66 in test [4] and 4.07 in test [6].
With `COC(=O)C1=C(c2ccc(-c3ccccc3)cc2)CCCCC1`, the pKi in test [1] was 4.49; in test [2], 6.09; in test [4], 5.70; in test [5] it was 5.41; in test [6], 4.89.
`C/C=C/C1=C(c2ccc(Cl)c(Cl)c2)CCCC1`: the pKi was 3.42 in test [1], 4.38 in test [2], 4.96 in test [4] and 3.59 in test [6].
On to `COC(=O)[C@@H]1CN(C)CC[C@H]1c1ccc(I)cc1` (racemic), for which the values for the pKi in test [1], in test [4] and in test [6] were 5.55, 5.90 and 5.64, respectively.
As for `COC(=O)C1=C(c2ccc(Cl)c(Cl)c2)CCC1`, the negative logarithm of the Ki (pKi) in test [1] was 3.11; in test [2], 5.26; in test [4], 5.72; in test [5] it was 4.55; in test [6], 4.96.
For the compound `COC(=O)[C@@H]1CCCC[C@@H]1c1ccc(OC(F)(F)F)cc1`, the pKi in test [1] was 3.22; in test [4], 2.93; in test [6], 3.14.
As to `CCOC(=O)C1=C(c2ccc3ccccc3c2)CCNC1`, the values for the pKi in test [1], in test [4] and in test [6] were 6.36, 7.10 and 6.57, respectively.
As for `CCOC(=O)C1=C(c2ccc(Cl)c(Cl)c2)CCNC1`, the pKi in test [1] is 6.66; in test [4], 6.04; in test [6], 5.60.
Turning to `COC(=O)C1=C(c2cccc(N)c2)CCC1`, the pKi was 2.71 in test [1]; 3.92 in test [2]; 2.54 in test [3]; 3.06 in test [4]; 3.61 in test [5]; 2.88 in test [6].
Take `COC(=O)[C@@H]1CCCC[C@@H]1c1cccc(C(F)(F)F)c1`: the pKi in test [1] is 2.72; in test [4], 3.24; in test [6], 3.00.
Consider `CCOC(=O)C1=C(c2cccc([N+](=O)[O-])c2)CCNC1`, for which the pKi in test [1] was 5.52; in test [4], 4.69; in test [6] it was 5.00.
As for `COC(=O)C1=C(c2ccc(Cl)cc2)CCCC1`, the pKi is 2.73 in test [1]; 6.23 in test [2]; 4.07 in test [4]; 3.50 in test [5]; 3.00 in test [6].
In the case of `COC(=O)C1=C(c2ccc(OC(F)(F)F)cc2)CCC1`, the values for the pKi in test [1], in test [4] and in test [6] were 2.42, 2.58 and 2.54, respectively.
